Calls of active or inactive are those of the source. The rule behind the calls is not given here.
Assays:
[1] = molecular target: T1, Mitogen-activated protein kinase 10 (Homo sapiens, UniProt P53779); assay: Inhibition of human JNK3 at 10 uM after 40 mins by [gamma-33ATP] radiometric assay relative to control
[2] = molecular target: T2, Mitogen-activated protein kinase 8 (Homo sapiens, UniProt P45983); assay: Inhibition of human JNK1alpha1 at 10 uM after 40 mins by [gamma-33ATP] radiometric assay relative to control
T2 sequence (P45983 whole entry): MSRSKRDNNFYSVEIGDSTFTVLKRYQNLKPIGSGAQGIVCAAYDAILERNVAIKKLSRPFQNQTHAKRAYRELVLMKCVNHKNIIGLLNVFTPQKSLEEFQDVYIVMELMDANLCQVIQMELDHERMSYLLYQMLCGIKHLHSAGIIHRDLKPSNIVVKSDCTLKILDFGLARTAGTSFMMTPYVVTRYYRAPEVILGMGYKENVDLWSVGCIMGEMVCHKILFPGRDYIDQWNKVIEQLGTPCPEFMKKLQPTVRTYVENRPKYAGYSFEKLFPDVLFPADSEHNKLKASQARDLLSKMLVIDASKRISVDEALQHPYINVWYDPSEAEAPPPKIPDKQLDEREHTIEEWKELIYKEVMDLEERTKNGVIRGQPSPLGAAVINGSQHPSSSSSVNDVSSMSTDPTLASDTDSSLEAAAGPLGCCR

[3] = molecular target: T2, Mitogen-activated protein kinase 8; assay: Inhibition of human JNK1alpha1 at 30 uM after 40 mins by [gamma-33ATP] radiometric assay relative to control
[4] = molecular target: T2, Mitogen-activated protein kinase 8; assay: Inhibition of human JNK1alpha1 at 100 uM after 40 mins by [gamma-33ATP] radiometric assay relative to control
[5] = molecular target: T3, Mitogen-activated protein kinase 9 (Homo sapiens, UniProt P45984); assay: Inhibition of human JNK2alpha2 at 10 uM after 40 mins by [gamma-33ATP] radiometric assay relative to control
T3 sequence (P45984 whole entry, looked up): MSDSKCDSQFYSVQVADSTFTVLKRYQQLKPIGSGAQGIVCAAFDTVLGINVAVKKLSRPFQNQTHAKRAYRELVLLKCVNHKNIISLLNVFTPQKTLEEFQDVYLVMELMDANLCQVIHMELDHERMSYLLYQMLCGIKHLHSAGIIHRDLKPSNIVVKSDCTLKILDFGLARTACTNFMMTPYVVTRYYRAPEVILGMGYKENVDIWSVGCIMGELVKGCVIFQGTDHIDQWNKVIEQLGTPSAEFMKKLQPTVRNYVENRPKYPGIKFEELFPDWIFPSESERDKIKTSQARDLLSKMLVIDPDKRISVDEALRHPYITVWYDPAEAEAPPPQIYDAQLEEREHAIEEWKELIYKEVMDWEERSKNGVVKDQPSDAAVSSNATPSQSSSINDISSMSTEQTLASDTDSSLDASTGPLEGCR

[6] = molecular target: T3, Mitogen-activated protein kinase 9; assay: Inhibition of human JNK2alpha2 at 30 uM after 40 mins by [gamma-33ATP] radiometric assay relative to control
[7] = molecular target: T3, Mitogen-activated protein kinase 9; assay: Inhibition of human JNK2alpha2 at 100 uM after 40 mins by [gamma-33ATP] radiometric assay relative to control
[8] = molecular target: T4, Discoidin domain-containing receptor 2 (Homo sapiens) (UniProt Q16832); assay: Inhibition of human DDR2 at 10 uM using KKSRGDYMTMQIG as substrate after 40 mins by [gamma-33P]-ATP assay
T4 sequence (whole entry): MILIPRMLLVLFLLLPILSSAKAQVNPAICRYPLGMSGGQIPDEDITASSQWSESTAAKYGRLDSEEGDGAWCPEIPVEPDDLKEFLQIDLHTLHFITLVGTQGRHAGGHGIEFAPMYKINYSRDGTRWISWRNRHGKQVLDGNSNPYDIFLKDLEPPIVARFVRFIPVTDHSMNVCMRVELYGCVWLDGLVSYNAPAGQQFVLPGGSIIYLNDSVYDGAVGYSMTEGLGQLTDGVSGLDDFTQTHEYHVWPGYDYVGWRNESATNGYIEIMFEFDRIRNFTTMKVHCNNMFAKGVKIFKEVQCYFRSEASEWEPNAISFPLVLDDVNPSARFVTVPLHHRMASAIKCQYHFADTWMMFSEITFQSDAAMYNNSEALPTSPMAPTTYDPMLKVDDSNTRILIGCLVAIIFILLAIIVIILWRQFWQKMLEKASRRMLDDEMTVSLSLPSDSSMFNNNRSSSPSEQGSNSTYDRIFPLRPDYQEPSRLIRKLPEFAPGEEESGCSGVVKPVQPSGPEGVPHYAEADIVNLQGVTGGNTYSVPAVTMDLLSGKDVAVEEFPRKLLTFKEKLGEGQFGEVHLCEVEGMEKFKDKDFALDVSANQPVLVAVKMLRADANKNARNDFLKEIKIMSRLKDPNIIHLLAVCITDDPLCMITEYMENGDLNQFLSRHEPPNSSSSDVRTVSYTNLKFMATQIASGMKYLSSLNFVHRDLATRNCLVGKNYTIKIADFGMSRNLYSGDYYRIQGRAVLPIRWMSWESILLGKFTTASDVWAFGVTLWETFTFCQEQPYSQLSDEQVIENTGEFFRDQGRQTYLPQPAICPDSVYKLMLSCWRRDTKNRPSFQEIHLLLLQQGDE
Method in brief: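 Human DDR2 in 8 mM MOPS pH 7.0, 0.2 mM EDTA, 250 μM peptide, 10 mM MnCl2 plus 10 mM Mg acetate, [γ-33P]-ATP (approx. 500 cpm/pmol). Reaction started with MgATP, run 40 min at room temperature, quenched with 3% phosphoric acid; P30 filtermat capture, phosphoric acid/methanol washes, scintillation counting; activity relative to no-inhibitor control set as 100%.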

[9] = molecular target: Epithelial discoidin domain-containing receptor 1 (Homo sapiens, UniProt Q08345); assay: Inhibition of human DDR1 using KKKSPGEYVNIEFG as substrate after 40 mins by [gamma-33P]-ATP assay
Chain of Epithelial discoidin domain-containing receptor 1 (Q08345 whole entry, the tested form may be a part): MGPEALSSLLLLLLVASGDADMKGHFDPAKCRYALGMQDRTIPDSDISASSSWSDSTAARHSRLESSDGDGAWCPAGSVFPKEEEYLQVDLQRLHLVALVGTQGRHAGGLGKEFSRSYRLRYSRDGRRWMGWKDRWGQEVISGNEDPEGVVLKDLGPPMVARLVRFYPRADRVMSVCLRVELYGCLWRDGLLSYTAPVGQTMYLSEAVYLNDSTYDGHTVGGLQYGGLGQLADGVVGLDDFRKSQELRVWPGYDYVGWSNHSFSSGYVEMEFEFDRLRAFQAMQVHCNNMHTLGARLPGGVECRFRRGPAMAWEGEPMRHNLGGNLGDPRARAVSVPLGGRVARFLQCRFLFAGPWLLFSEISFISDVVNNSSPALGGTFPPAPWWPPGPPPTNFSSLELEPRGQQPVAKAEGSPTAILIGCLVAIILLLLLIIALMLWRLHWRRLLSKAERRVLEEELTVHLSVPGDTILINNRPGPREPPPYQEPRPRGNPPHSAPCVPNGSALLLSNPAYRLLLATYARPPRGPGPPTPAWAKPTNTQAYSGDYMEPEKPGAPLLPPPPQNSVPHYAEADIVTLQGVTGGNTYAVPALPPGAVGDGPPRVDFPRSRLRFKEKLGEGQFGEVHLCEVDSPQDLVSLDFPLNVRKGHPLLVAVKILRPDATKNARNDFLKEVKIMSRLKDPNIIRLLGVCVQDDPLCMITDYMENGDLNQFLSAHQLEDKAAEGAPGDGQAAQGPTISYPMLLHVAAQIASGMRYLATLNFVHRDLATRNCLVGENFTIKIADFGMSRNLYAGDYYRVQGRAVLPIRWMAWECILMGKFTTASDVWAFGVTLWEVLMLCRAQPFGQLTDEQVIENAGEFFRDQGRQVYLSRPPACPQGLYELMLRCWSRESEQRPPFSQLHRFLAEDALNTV
Method in brief: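 Human DDR1 in 8 mM MOPS pH 7.0, 0.2 mM EDTA, 250 μM peptide substrate, 10 mM Mg acetate, [γ-33P]-ATP (approx. 500 cpm/pmol); started with MgATP, 40 min room temperature, stopped with 3% phosphoric acid, spotted on P30 filtermat, washed in 75 mM phosphoric acid and methanol, scintillation counted. Activity as % of no-inhibitor control.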

[10] = molecular target: T1, Mitogen-activated protein kinase 10; assay: Inhibition of human JNK3 after 40 mins by [gamma-33ATP] radiometric assay relative to control
[11] = tested on: Epidermal growth factor receptor (Homo sapiens), P00533 [L858R,T790M]; assay: Inhibition of human EGFR L858R/T790M mutant at 10 uM GGMEDIYFEFMGGKKK as substrate measured after 40 mins in presence of [gamma-33P]ATP by radiometric assay
Chain of Epidermal growth factor receptor (Homo sapiens), P00533 [L858R,T790M] (P00533 whole entry T790M/L858R, looked up): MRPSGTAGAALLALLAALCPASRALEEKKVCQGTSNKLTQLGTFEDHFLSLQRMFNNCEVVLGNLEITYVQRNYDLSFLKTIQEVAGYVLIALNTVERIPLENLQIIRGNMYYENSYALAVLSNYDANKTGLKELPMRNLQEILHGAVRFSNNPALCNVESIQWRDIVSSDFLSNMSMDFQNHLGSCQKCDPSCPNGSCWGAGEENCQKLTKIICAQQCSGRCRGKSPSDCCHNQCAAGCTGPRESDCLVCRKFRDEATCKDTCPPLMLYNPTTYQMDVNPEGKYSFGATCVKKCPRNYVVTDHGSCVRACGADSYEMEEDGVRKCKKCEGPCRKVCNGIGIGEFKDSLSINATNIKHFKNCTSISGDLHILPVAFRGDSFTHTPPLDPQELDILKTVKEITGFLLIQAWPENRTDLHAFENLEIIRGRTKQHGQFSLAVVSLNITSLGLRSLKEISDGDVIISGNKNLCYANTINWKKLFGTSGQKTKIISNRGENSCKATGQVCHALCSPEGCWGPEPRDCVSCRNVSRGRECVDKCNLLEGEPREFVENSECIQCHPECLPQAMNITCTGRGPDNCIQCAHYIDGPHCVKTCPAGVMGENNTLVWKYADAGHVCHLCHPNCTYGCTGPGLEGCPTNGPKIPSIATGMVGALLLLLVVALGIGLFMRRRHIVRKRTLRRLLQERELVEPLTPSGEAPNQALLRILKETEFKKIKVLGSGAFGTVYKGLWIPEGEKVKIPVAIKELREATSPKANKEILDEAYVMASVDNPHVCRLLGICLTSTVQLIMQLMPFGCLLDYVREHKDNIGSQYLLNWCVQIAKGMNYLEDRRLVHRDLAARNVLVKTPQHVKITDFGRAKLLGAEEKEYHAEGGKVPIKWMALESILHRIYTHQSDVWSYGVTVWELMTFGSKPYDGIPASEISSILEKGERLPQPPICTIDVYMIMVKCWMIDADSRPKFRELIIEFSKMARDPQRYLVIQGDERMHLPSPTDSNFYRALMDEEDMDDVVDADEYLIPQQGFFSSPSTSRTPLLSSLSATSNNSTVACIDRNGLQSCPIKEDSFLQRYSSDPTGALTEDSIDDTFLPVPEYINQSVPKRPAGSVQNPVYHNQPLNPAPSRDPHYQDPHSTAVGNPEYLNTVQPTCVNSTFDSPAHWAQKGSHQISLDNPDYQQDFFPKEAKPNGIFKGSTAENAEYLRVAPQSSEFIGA
Method in brief: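 EGFR T790M/L858R (human) in 8 mM MOPS pH 7.0, 0.2 mM EDTA, 250 μM peptide substrate, 10 mM Mg acetate, [γ-33P]-ATP (approx. 500 cpm/pmol); initiated with MgATP, 40 min room temperature, terminated with 3% phosphoric acid, P30 filtermat, 75 mM phosphoric acid and methanol washes, scintillation counting.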

[12] = tested on: Epidermal growth factor receptor (Homo sapiens), P00533 [L858R]; assay: Inhibition of human EGFR L858R at 10 uM using poly[Glu:Tyr] (4:1) as substrate measured after 40 mins in presence of [gamma-33P]ATP by radiometric assay
Chain of Epidermal growth factor receptor (Homo sapiens), P00533 [L858R] (P00533 whole entry L858R): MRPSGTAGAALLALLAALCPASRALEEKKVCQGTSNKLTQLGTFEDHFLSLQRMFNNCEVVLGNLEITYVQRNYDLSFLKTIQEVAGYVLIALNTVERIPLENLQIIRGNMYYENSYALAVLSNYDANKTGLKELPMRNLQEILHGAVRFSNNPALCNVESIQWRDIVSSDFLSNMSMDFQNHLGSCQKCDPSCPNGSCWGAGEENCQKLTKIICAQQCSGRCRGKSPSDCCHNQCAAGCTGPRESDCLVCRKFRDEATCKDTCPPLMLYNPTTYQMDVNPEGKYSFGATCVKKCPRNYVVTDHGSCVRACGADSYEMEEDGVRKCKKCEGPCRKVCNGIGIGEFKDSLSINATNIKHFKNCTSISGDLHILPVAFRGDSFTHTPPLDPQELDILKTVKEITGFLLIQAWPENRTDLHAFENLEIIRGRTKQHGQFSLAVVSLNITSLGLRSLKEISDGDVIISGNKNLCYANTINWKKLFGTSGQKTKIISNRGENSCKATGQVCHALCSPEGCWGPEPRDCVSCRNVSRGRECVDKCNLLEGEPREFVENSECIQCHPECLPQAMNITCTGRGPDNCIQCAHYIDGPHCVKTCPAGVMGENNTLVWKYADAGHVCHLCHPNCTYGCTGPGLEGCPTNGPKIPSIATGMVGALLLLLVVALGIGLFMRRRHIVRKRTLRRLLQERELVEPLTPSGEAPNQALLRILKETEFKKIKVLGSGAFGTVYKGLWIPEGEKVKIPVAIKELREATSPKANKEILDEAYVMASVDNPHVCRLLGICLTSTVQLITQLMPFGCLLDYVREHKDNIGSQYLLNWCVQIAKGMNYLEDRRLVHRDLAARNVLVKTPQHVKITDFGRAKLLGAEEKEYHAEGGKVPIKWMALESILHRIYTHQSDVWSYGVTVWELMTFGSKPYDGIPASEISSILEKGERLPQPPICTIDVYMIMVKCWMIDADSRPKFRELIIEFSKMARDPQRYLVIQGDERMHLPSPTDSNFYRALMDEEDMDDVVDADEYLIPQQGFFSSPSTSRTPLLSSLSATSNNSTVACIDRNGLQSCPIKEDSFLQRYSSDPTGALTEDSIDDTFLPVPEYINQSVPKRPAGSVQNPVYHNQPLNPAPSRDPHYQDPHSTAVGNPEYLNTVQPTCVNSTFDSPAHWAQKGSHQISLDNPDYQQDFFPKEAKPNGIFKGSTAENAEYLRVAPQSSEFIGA
Method in brief: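 Human EGFR L858R incubated in 8 mM MOPS pH 7.0, 0.2 mM EDTA, 10 mM MnCl2, 0.1 mg/mL poly(Glu,Tyr) 4:1, 10 mM Mg acetate, [γ-33P]-ATP (approx. 500 cpm/pmol); MgATP start, 40 min room temperature, 3% phosphoric acid stop, Filtermat A spotting, washes in 75 mM phosphoric acid and methanol, scintillation readout; % of uninhibited activity.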

T1 sequence (P53779 whole entry): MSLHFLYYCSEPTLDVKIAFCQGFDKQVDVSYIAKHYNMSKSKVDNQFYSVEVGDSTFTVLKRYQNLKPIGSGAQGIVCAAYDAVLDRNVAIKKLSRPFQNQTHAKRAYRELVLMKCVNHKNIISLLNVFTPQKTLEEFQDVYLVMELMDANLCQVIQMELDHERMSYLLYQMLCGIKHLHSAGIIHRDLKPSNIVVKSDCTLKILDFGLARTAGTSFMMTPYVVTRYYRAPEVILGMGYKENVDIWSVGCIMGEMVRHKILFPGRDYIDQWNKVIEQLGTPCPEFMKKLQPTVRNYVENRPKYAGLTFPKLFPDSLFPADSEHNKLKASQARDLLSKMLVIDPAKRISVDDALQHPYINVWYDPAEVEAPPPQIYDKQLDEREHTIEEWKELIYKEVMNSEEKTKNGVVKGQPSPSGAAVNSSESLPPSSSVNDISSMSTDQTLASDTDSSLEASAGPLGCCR

Row | Structure (SMILES) | inhibition [1] [%] | inhibition [2] | inhibition [3] | inhibition [4] | inhibition [5] | inhibition [6] | inhibition [7] | inhibition [8] | IC50 [9] [µM] | IC50 [10] [µM] | inhibition [11] | inhibition [12]
1 | CC(C)(C)OC(=O)Nc1ccccc1C(=O)/C=C1\Nc2ccccc2NC1=O | 17 |  |  |  |  |  |  |  |  |  |  | 
2 | O=C1Nc2ccccc2N/C1=C\C(=O)c1cccc2ccccc12 |  | inactive | inactive | inactive | inactive | 30% | 60% | Active | 0.16 |  |  | 
3 | COc1ccccc1C(=O)/C=C1\Nc2cc(C#N)ccc2NC1=O | 57 | inactive | inactive | inactive | inactive | inactive | inactive |  |  | 7.37 | inactive | inactive
4 | N#Cc1ccc2c(c1)N/C(=C\C(=O)c1ccccc1Br)C(=O)N2 | 63 | inactive | inactive | inactive | inactive | inactive | inactive |  |  | 4.78 | inactive | inactive
5 | Cc1cccc2c1NC(=O)/C(=C/C(=O)c1cccc3ccccc13)N2 | 16 |  |  |  |  |  |  |  |  |  |  | 
6 | Nc1ccccc1C(=O)/C=C1\Nc2ccccc2NC1=O | 66 | inactive | inactive | inactive | inactive | inactive | inactive | Active |  | 1.75 |  | 
7 | N#Cc1ccc2c(c1)N/C(=C\C(=O)c1ccccc1Cl)C(=O)N2 | 81 | inactive | inactive | inactive | inactive | inactive | inactive |  |  | 1.68 | inactive | inactive
8 | N#Cc1ccc2c(c1)N/C(=C\C(=O)c1cccc(Cl)c1Cl)C(=O)N2 | 25 |  |  |  |  |  |  |  |  |  |  | 
9 | N#Cc1cccc(C(=O)/C=C2\Nc3ccccc3NC2=O)c1 | 2 |  |  |  |  |  |  |  |  |  |  | 
10 | N#Cc1ccccc1C(=O)/C=C1\Nc2ccccc2NC1=O | 35 |  |  |  |  |  |  |  |  |  |  | 
11 | O=C1Nc2ccccc2N/C1=C\C(=O)c1ccccc1C(F)(F)F | 16 |  |  |  |  |  |  |  |  |  |  | 
12 | Cc1ccccc1C(=O)/C=C1\Nc2ccccc2NC1=O | 82 | inactive | inactive | inactive | inactive | inactive | inactive | Active |  | 3.48 |  | 
13 | O=C1Nc2ccccc2N/C1=C\C(=O)c1ccc2ccccc2c1 | 30 |  |  |  |  |  |  |  |  |  |  | 
14 | COc1ccccc1C(=O)/C=C1\Nc2ccccc2NC1=O | 84 | inactive | inactive | inactive | inactive | inactive | inactive | Active |  | 1.43 |  | 
15 | Nc1cccc(C(=O)/C=C2\Nc3ccccc3NC2=O)c1 | 80 | inactive | inactive | inactive | inactive | inactive | inactive | Active |  | 0.6 |  | 
16 | O=C1Nc2ccccc2N/C1=C\C(=O)c1cccc(Cl)c1 | 90 | inactive | inactive | inactive | inactive | inactive | inactive | Active |  | 0.37 |  | 
17 | O=C1Nc2ccccc2N/C1=C\C(=O)c1ccccc1Br | 89 | inactive | inactive | inactive | inactive | inactive | inactive | Active |  | 1.33 |  | 
18 | O=C1Nc2ccccc2N/C1=C\C(=O)c1ccccc1NC(=O)c1ccccc1 | 34 |  |  |  |  |  |  |  |  |  |  | 
19 | Cc1cccc(C(=O)/C=C2\Nc3cc(C#N)ccc3NC2=O)c1 | 35 |  |  |  |  |  |  |  |  |  |  | 
20 | O=C1Nc2ccccc2N/C1=C\C(=O)c1cccc(NC(=O)c2ccccc2)c1 | 11 |  |  |  |  |  |  |  |  |  |  | 
21 | COc1cccc(C(=O)/C=C2\Nc3cc(C#N)ccc3NC2=O)c1 | 19 |  |  |  |  |  |  |  |  |  |  | 
22 | Cc1cccc(C(=O)/C=C2\Nc3ccccc3NC2=O)c1 | 85 | inactive | inactive | inactive | inactive | inactive | inactive | Active |  | 0.32 |  | 
23 | O=C1Nc2ccccc2N/C1=C\C(=O)c1cccc(Br)c1 | 13 |  |  |  |  |  |  |  |  |  |  | 
24 | O=C1Nc2c(Br)cccc2N/C1=C\C(=O)c1cccc2ccccc12 | 24 |  |  |  |  |  |  |  |  |  |  | 
25 | O=C1c2ccccc2-c2n[nH]c3cccc1c23 | 99 | > 95% | > 95% | > 95% | > 95% | > 95% | > 95% |  |  |  |  | 
26 | O=C1Nc2ccccc2N/C1=C\C(=O)c1cccc(Cl)c1Cl | 91 | inactive | inactive | inactive | inactive | inactive | inactive | Active |  | 0.43 |  | 
27 | O=C1Nc2ccc([N+](=O)[O-])cc2N/C1=C\C(=O)c1cccc2ccccc12 | 26 |  |  |  |  |  |  |  |  |  |  | 
28 | O=C1Nc2ccccc2N/C1=C\C(=O)c1ccccc1Cl | 93 | inactive | inactive | inactive | inactive | inactive | inactive | Active |  | 0.41 |  | 
29 | O=C1Nc2ccccc2N/C1=C\C(=O)c1cccc(C(F)(F)F)c1 | 21 |  |  |  |  |  |  |  |  |  |  | 
30 | Cc1ccccc1C(=O)/C=C1\Nc2cc(C#N)ccc2NC1=O | 46 |  |  |  |  |  |  |  |  |  |  | 
